Results: ChEMBL document CHEMBL1123164, “Analogues of poison ivy urushiol. Synthesis and biological activity of disubstituted n-alkylbenzenes” (1986)

Legend:
Assay type in all cases: functional
Cavia porcellus [1] = organism: Cavia porcellus; assay: Allergenic cross-reactivity was expressed as number of guinea pig with a positive skin reaction versus number tested upon sensitizing them to poison ivy urushiol; 0/15
How it was run: (§1)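 Guinea pigs sensitized topically with 1 mg purified poison ivy urushiol in 0.15 mL acetone on dorsal neck skin (about 10 cm2). Sensitivity was checked with 2 μg PDC in acetone on shaven abdominal skin. Test compounds (10 and 30 μg in acetone) went on abdominal sites. Animals counted positive for erythema/edema at 24, 48 and 72 h, alongside urushiol controls.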

Cavia porcellus [2] = organism: Cavia porcellus; assay: The dose which shows the cross-reactivity with guinea pig sensitized to poison ivy urushiol; how it was run: as §1
Cavia porcellus [3] = assay: Skin test reactivity (intensity of erythema and edema) was measured in guinea pig sensitized to poison ivy urushiol by Draize method
How it was run: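 Urushiol-sensitized guinea pigs (1 mg in 0.15 mL acetone, dorsal neck) received eliciting doses in acetone on abdominal skin. Erythema and edema were scored 0–4 by Draize at 24, 48 and 72 h and averaged per group. Irritancy was tested with similar doses on nonsensitized animals.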

Cavia porcellus [4] = organism: Cavia porcellus; assay: Allergenic cross-reactivity was expressed as number of guinea pig with a positive skin reaction versus number tested upon sensitizing them to poison ivy urushiol; 0/7; how it was run: as §1
Cavia porcellus [5] = organism: Cavia porcellus; assay: Allergenic cross-reactivity was expressed as number of guinea pig with a positive skin reaction versus number tested upon sensitizing them to poison ivy urushiol; 7/7; how it was run: as §1
Cavia porcellus [6] = organism: Cavia porcellus; assay: Allergenic cross-reactivity was expressed as number of guinea pig with a positive skin reaction versus number tested upon sensitizing them to poison ivy urushiol; 2/9; how it was run: as §1
Cavia porcellus [7] = organism: Cavia porcellus; assay: Allergenic cross-reactivity was expressed as number of guinea pig with a positive skin reaction versus number tested upon sensitizing them to poison ivy urushiol; 0/8; how it was run: as §1
Cavia porcellus [8] = organism: Cavia porcellus; assay: Allergenic cross-reactivity was expressed as number of guinea pig with a positive skin reaction versus number tested upon sensitizing them to poison ivy urushiol; 5/9; how it was run: as §1

SMILES: CCCCCCCCCCCCCCCc1ccc(O)cc1O
- Activity (Cavia porcellus [1]): 0
- Dose (Cavia porcellus [2]): 30 µg
- Activity (Cavia porcellus [3]): 0

SMILES: CCCCCCCCCCCCCc1cccc(O)c1NS(C)(=O)=O
- Activity (Cavia porcellus [4]): 0
- Dose (Cavia porcellus [2]): 10 µg
- Activity (Cavia porcellus [3]): 0

SMILES: CCCCCCCCCCCCCCCc1cccc(NS(C)(=O)=O)c1O
- Activity (Cavia porcellus [4]): 0
- Dose (Cavia porcellus [2]): 10 µg
- Activity (Cavia porcellus [3]): 0

SMILES: CCCCCCCCCCCCCCCc1cccc(N)c1O
- Activity (Cavia porcellus [5]): 7
- Dose (Cavia porcellus [2]): 10 µg
- Activity (Cavia porcellus [3]): 2.4

SMILES: CCCCCCCCCCCCCCCc1cccc(O)c1N
- Activity (Cavia porcellus [5]): 7
- Dose (Cavia porcellus [2]): 10 µg
- Activity (Cavia porcellus [3]): 2.9

SMILES: CCCCCCCCCCCCCCCCCc1cccc(O)c1N
- Activity (Cavia porcellus [5]): 7
- Dose (Cavia porcellus [2]): 10 µg
- Activity (Cavia porcellus [3]): 2.9

SMILES: CCCCCCCCCCCCCCCc1cccc(O)c1NS(C)(=O)=O
- Activity (Cavia porcellus [4]): 0
- Dose (Cavia porcellus [2]): 10 µg
- Activity (Cavia porcellus [3]): 0

SMILES: CCCCCCCCCCCCCCCCCc1cccc(O)c1NS(C)(=O)=O
- Activity (Cavia porcellus [4]): 0
- Dose (Cavia porcellus [2]): 10 µg
- Activity (Cavia porcellus [3]): 0

SMILES: CCCCCCCCCCCCCCCc1ccc(O)c(O)c1
- Activity (Cavia porcellus [6]): 2
- Dose (Cavia porcellus [2]): 1 µg
- Activity (Cavia porcellus [3]): 0.1

SMILES: CCCCCCCCCCCCCCc1c(O)cccc1O
- Dose (Cavia porcellus [2]): 10 µg
- Activity (Cavia porcellus [7]): 0
- Activity (Cavia porcellus [3]): 0

SMILES: CCCCCCCCCCCCCCCc1cc(O)ccc1O
- Activity (Cavia porcellus [1]): 0
- Dose (Cavia porcellus [2]): 1 µg
- Activity (Cavia porcellus [3]): 0

SMILES: CCCCCCCCCCCCCc1cccc(O)c1N
- Activity (Cavia porcellus [5]): 7
- Dose (Cavia porcellus [2]): 10 µg
- Activity (Cavia porcellus [3]): 2.9

SMILES: CCCCCCCCCCCCCCCc1cc(O)cc(O)c1 [CARDOL]
- Activity (Cavia porcellus [8]): 5
- Dose (Cavia porcellus [2]): 30 µg
- Activity (Cavia porcellus [3]): 0.6
